≈ marks a conversion by molar mass, not a printed value. Calls of active or inactive are those of the source. No cut-off for these calls is given here.
Legend:
[1] = tested on: Staphylococcus aureus; assay: Antibacterial activity against methicillin-resistant Staphylococcus aureus 33815 infected in in vitro pharmacokinetic model assessed as reduction in viable count at 1500 mg, iv every 8 hrs measured after 24 hrs using 10^6 CFU/ml inoculum; type: functional
How it was run: (§1)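 Single-compartment dilutional in vitro PK model, 37°C, stirred, in 10% Mueller-Hinton broth. […] Inoculum 10^6 CFU/ml from a 24-h plate culture was added 45 min before dosing. Viable counts by spiral plating on nutrient agar with β-lactamase neutralization. Log change was taken from time 0; detection limit 10^2 CFU/ml; at least triplicate.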

[2] = tested on: Staphylococcus aureus; assay: T>MIC for 2-log drop in count in methicillin-resistant Staphylococcus aureus 33815 in in vitro pharmacokinetic model after 24 hrs using 10^8 CFU/ml inoculum; type: functional
[3] = tested on: Staphylococcus aureus; assay: Antibacterial activity against methicillin-resistant Staphylococcus aureus 33815 infected in in vitro pharmacokinetic model assessed as reduction in viable count at 750 mg, iv every 8 hrs measured after 36 hrs using 10^8 CFU/ml inoculum; type: functional
How it was run: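 PK model at 37°C in 10% MHB. […] A 0.5 McFarland suspension (1 ml) was added and the model run overnight to reach 10^8 CFU/ml before dosing. Counts were spiral-plated on nutrient agar with β-lactamase. Change in log CFU/ml was measured from time 0; at least triplicate.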

[4] = tested on: Staphylococcus aureus; assay: Antibacterial activity against methicillin-resistant Staphylococcus aureus 33922 assessed as viable count at 4 times of MIC after 24 hrs using 10^6 CFU/ml inoculum; type: functional, organism-based
[5] = tested on: Staphylococcus aureus; assay: Antibacterial activity against methicillin-resistant Staphylococcus aureus 33922 infected in in vitro pharmacokinetic model assessed as reduction in viable count at 750 mg, iv every 8 hrs measured after 36 hrs using 10^6 CFU/ml inoculum; type: functional
[6] = tested on: Staphylococcus aureus; assay: AUBKC (0 to 48 hrs) in methicillin-resistant Staphylococcus aureus 33827 infected in in vitro pharmacokinetic model at 750 mg, iv every 8 hrs using 10^6 CFU/ml inoculum; type: functional
How it was run: (§2)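 Single-compartment dilutional in vitro PK model at 37°C in 10% Mueller-Hinton broth, stirred, flow 132 ml/h. […] Inoculum 10^6 CFU/ml added 45 min before dosing, or 10^8 CFU/ml run overnight. Viable counts with β-lactamase neutralisation. AUBKC by log-linear trapezoidal rule, at least triplicate.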

[7] = tested on: Staphylococcus aureus; assay: Antibacterial activity against methicillin-resistant Staphylococcus aureus 33820 infected in in vitro pharmacokinetic model assessed as reduction in viable count at 1500 mg, iv every 8 hrs measured after 12 hrs using 10^6 CFU/ml inoculum; type: functional; how it was run: as §1
[8] = tested on: Staphylococcus aureus; assay: Antibacterial activity against methicillin-resistant Staphylococcus aureus 33921 in in vitro pharmacokinetic model assessed as viable count at 6 times of MIC; type: functional
How it was run: (§3)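 Preexposure population analysis: time-zero model samples plated on nutrient agar without drug and with drug at multiples of the 10% broth MIC. Growth reported as log CFU/ml, detection limit 2 log10.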

[9] = tested on: Staphylococcus aureus; assay: T>MIC for 2-log drop in count in methicillin-resistant Staphylococcus aureus 33829 in in vitro pharmacokinetic model after 24 hrs using 10^6 CFU/ml inoculum; type: functional
[10] = tested on: Staphylococcus aureus; assay: Antibacterial activity against methicillin-resistant Staphylococcus aureus 33815 assessed as viable count at 4 times of MIC after 48 hrs using 10^6 CFU/ml inoculum; type: functional, organism-based
How it was run: (§4)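 Population analysis during tomopenem dose-ranging runs in the in vitro PK model (10^6 CFU/ml, T>MIC 0-100%). […] Growth counted as log CFU/ml, detection limit 2 log10.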

[11] = tested on: Staphylococcus aureus; assay: T>MIC in methicillin-sensitive Staphylococcus aureus 5956 infected in vitro pharmacokinetic model at 1500 mg, iv every 8 hrs; type: functional
[12] = tested on: Staphylococcus aureus; assay: AUBKC (0 to 48 hrs) in methicillin-resistant Staphylococcus aureus 33820 infected in in vitro pharmacokinetic model at 1500 mg, iv every 8 hrs using 10^6 CFU/ml inoculum; type: functional; how it was run: as §2
[13] = tested on: Staphylococcus aureus; assay: Antibacterial activity against methicillin-sensitive Staphylococcus aureus 5956 infected in in vitro pharmacokinetic model assessed as reduction in viable count at 1500 mg, iv every 8 hrs measured after 36 hrs using 10^6 CFU/ml inoculum; type: functional
[14] = tested on: Staphylococcus aureus; assay: Antibacterial activity against methicillin-resistant Staphylococcus aureus 33921 infected in in vitro pharmacokinetic model assessed as time required to 99.9% killing at 1500 mg, iv every 8 hrs using 10^6 CFU/ml inoculum; type: functional
[15] = tested on: Staphylococcus aureus; assay: Antibacterial activity against methicillin-resistant Staphylococcus aureus 33820 infected in in vitro pharmacokinetic model assessed as reduction in viable count at 1500 mg, iv every 8 hrs measured after 36 hrs using 10^6 CFU/ml inoculum; type: functional; how it was run: as §1
[16] = tested on: Staphylococcus aureus; assay: T>MIC for static effect in methicillin-resistant Staphylococcus aureus 33922 in in vitro pharmacokinetic model after 24 hrs using 10^6 CFU/ml inoculum; type: functional
[17] = tested on: Staphylococcus aureus; assay: Antibacterial activity against methicillin-resistant Staphylococcus aureus 33815 assessed as viable count at 2 times of MIC after 24 hrs using 10^6 CFU/ml inoculum; type: functional, organism-based; how it was run: as §4
[18] = tested on: Staphylococcus aureus; assay: Antibacterial activity against methicillin-sensitive Staphylococcus aureus 5956 infected in in vitro pharmacokinetic model assessed as time required to 99.9% killing at 750 mg, iv every 8 hrs using 10^6 CFU/ml inoculum; type: functional
[19] = tested on: Staphylococcus aureus; assay: T>MIC for 1-log drop in count in methicillin-sensitive Staphylococcus aureus 5956 in in vitro pharmacokinetic model after 24 hrs using 10^6 CFU/ml inoculum; type: functional
How it was run: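 Dose-ranging: 7–13 simulated regimens per strain giving T>MIC of 0–100% (MIC from 10% MHB), at 106 or 10^8 CFU/ml as stated.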

[20] = tested on: Staphylococcus aureus; assay: Antibacterial activity against methicillin-resistant Staphylococcus aureus; type: functional
[21] = tested on: Staphylococcus aureus; assay: Antibacterial activity against methicillin-resistant Staphylococcus aureus 33829 in in vitro pharmacokinetic model assessed as viable count at 4 times of MIC; type: functional; how it was run: as §3
[22] = tested on: Staphylococcus aureus; assay: Antibacterial activity against methicillin-resistant Staphylococcus aureus 33921 infected in in vitro pharmacokinetic model assessed as reduction in viable count at 1500 mg, iv every 8 hrs measured after 36 hrs using 10^6 CFU/ml inoculum; type: functional
How it was run: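 Single-compartment dilutional in vitro PK model, 10% Mueller-Hinton broth, 37°C, stirred, dilution 132 ml/h. […] Inoculum 10^6 CFU/ml (added 45 min pre-dose) or 10^8 CFU/ml (run overnight). Viable counts by spiral plating, beta-lactamase neutralization, detection limit 10^2 CFU/ml. At least triplicate.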

[23] = tested on: Staphylococcus aureus; assay: AUBKC (0 to 48 hrs) in methicillin-resistant Staphylococcus aureus 33922 infected in in vitro pharmacokinetic model at 1500 mg, iv every 8 hrs using 10^6 CFU/ml inoculum; type: functional; how it was run: as §2
[24] = tested on: Staphylococcus aureus; assay: Antibacterial activity against methicillin-resistant Staphylococcus aureus 33815 infected in in vitro pharmacokinetic model assessed as time required to 99% killing at 750 mg, iv every 8 hrs using 10^8 CFU/ml inoculum; type: functional
How it was run: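 T99 and T99.9 were taken as the times for the count to fall 99% or 99.9% from time 0, using serial viable counts over 48 h. Inoculum was 10^8 CFU/ml, grown overnight in the model before dosing.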

[25] = tested on: Staphylococcus aureus; assay: AUBKC (0 to 24 hrs) in methicillin-resistant Staphylococcus aureus 33820 infected in in vitro pharmacokinetic model at 750 mg, iv every 8 hrs using 10^6 CFU/ml inoculum; type: functional; how it was run: as §2

With C[C@@H](O)[C@H]1C(=O)N2C(C(=O)O)=C(S[C@H]3C[C@@H](C(=O)N4CC[C@H](NC(=O)CNC(=N)N)C4)N(C)C3)[C@H](C)[C@H]12 [TOMOPENEM] the log10CFU/ml [1] was 4.2, the “fT>MIC” value [2] was 2% and the log10CFU/ml [3] was 5.5. For the same compound, the Activity [4] was “inactive”, the log10CFU/ml [5] was 4 and the AUBC [6] was 44.9 log10CFU/ml.hr. For the same compound, the log10CFU/ml [7] was 4.2, the log10CFU/ml [8] was less than 2 and the “fT>MIC” value [9] was 20.8%. For the same compound, the Activity [10] was “Active”, the “fT>MIC” value [11] was 100% and the AUBC [12] was 23.4 log10CFU/ml.hr. The log10CFU/ml [13] was 4.4, the Time [14] was 12 h and the log10CFU/ml [15] was 3.8. The “fT>MIC” value [16] was 1.3%, the Activity [17] was “Active” and the Time [18] was 6 h. The “fT>MIC” value [19] was 7.4%, the MIC50 [20] was 2 µg/mL (≈ 3.72 µM) and the MIC90 [20] was 4 µg/mL (≈ 7.44 µM). The log10CFU/ml [21] was 5.4, the log10CFU/ml [22] was 4.2 and the AUBC [23] was 16.9 log10CFU/ml.hr. For the same compound, the Time [24] was 16 h and the AUBC [25] was 28.6 log10CFU/ml.hr.

Reference: ChEMBL document CHEMBL1255300, “Pharmacodynamics of the antibacterial effect and emergence of resistance to tomopenem, formerly RO4908463/CS-023, in an in vitro pharmacokinetic model of Staphylococcus aureus infection” (Antimicrob Agents Chemother, 2008)
